From ChEMBL document CHEMBL3407438, “Discovery of potent, orally bioavailable, small-molecule inhibitors of WNT signaling from a cell-based pathway screen” (J Med Chem, 2015) come the findings set out here.

pIC50: −log10 of the molar value. Active and inactive are the calls of the source. The rule behind the calls is not given here. Bounds are passed on as bounds.

A short description of data set [1]: AUC in NMRI mouse at 0.5 mg/kg, po. It counts as ADME, organism-based. The following applies: plasma. The arrangement: dose 0.5 mg/kg, route oral. In short, it runs like this:
(§1)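 Female NMRI mice (n = 5) given a single iv bolus (0.2 mg/kg per compound) or oral gavage (0.5 mg/kg per compound) as a cassette, in DMSO/PEG 200/water. Serial retro-orbital blood was drawn under isoflurane from 3 animals per route at 0.1 (iv), 0.25 (po), 0.5, 1, 2, 4 and 6 h. Plasma was quantified by LC–MS/MS.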

Data set [2] can be described thus: Volume of distribution at steady state in NMRI mouse at 0.2 mg/kg, iv. It counts as ADME, organism-based. The arrangement: dose 0.2 mg/kg, route intravenous. The following applies: in vivo, read-out: Vdss. In short, it runs like this: as §1
Data set [3] is described as follows: Tmax in NMRI mouse at 0.5 mg/kg, po. The note with it: in vivo. The arrangement: dose 0.5 mg/kg, route oral. In kind it is ADME, organism-based. The essentials: as §1
The nature of data set [4]: Clearance in NMRI mouse at 0.2 mg/kg, iv. In kind it is ADME, organism-based. The arrangement: dose 0.2 mg/kg, route intravenous. The note with it: in vivo. The essentials:
as §1

The nature of data set [5]: AUC in Wistar rat at 0.2 mg/kg, iv. The arrangement: dose 0.2 mg/kg, route intravenous. It counts as ADME, organism-based. The note with it: plasma. In short, it runs like this: (§2)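 Male Wistar rats (n = 6) received cassette dosing, either iv bolus at 0.2 mg/kg or oral gavage at 0.5 mg/kg per compound, in DMSO/PEG 200/water. Plasma levels were measured by UPLC–MS/MS.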

The target of another data set is Cytochrome P450 3A4 (Homo sapiens, UniProt P08684). Nature of the data set: Inhibition of CYP3A4 (unknown origin). The following applies: human. It counts as ADME.
Another data set can be described thus: cells. The note with it: Homo sapiens, RKO-F1522, 24 h.
Data set [6] is described as follows: Half life in NMRI mouse at 0.2 mg/kg, iv. It counts as ADME, organism-based. The arrangement: dose 0.2 mg/kg, route intravenous. The note with it: in vivo. The essentials:
as §1

The next data set has as its system COLO 205. Briefly: Effect on TCF4 level in human COLO205-F1756 clone 4 cells harboring APC mutant and TCF/LEF responsive element at 350 nM by immunoblotting. In kind it is functional, cell-based.
A short description of data set [7]: Tmax in Wistar rat at 0.2 mg/kg, iv. The arrangement: dose 0.2 mg/kg, route intravenous. It counts as ADME, organism-based. The following applies: in vivo. The essentials: as §2
In data set [8] the target is T1, Poly [ADP-ribose] polymerase tankyrase-1 (Homo sapiens, UniProt O95271).
T1 sequence (O95271 whole entry): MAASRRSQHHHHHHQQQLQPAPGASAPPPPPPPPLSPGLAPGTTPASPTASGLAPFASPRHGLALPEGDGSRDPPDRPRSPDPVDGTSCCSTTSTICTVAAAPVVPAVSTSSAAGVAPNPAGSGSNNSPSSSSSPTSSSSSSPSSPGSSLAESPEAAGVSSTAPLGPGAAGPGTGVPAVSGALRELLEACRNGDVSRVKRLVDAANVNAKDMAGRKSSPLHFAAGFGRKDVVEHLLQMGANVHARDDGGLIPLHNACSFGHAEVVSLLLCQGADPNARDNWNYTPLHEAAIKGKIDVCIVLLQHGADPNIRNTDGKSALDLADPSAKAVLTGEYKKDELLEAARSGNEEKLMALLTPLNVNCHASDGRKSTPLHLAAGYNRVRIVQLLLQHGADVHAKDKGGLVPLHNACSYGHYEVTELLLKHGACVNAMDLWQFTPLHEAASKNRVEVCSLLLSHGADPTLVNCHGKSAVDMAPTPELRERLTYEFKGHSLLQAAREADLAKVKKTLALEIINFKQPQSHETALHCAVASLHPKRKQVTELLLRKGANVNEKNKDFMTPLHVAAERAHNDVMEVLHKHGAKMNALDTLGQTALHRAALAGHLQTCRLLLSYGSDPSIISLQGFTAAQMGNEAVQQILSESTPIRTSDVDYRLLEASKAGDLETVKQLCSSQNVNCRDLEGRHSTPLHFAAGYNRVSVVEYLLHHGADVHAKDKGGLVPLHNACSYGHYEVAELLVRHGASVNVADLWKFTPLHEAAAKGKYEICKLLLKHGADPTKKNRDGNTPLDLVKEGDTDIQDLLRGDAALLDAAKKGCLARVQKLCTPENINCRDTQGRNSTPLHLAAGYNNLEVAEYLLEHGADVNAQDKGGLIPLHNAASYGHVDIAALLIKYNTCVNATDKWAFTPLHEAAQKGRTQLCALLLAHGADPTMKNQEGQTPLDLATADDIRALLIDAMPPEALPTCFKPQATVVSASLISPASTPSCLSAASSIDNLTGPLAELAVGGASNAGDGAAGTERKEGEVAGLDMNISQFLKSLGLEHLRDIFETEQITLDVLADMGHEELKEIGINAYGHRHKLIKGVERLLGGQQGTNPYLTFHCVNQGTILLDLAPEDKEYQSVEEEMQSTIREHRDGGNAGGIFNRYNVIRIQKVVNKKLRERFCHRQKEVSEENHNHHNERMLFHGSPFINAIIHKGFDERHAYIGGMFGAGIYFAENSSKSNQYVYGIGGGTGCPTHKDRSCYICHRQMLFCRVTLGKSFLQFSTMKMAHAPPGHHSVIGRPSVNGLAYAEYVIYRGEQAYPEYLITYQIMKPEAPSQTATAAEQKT
Nature of the data set: Inhibition of GST-tagged TNKS1 (1023 to 1327 aa) (unknown origin) after 90 mins by HTRF assay.

A short description of data set [9]: Antitumor activity against human COLO205-F1756 clone 4 cells harboring APC mutant xenografted in CrTac:NCr-Foxn1nu mouse assessed as reduction in tumor weight at 70 mg/kg, po bid for 9 days relative to control. It counts as functional, COLO 205. The arrangement: scale not given: the % may be the effect or the level left. In short, it runs like this:
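Female athymic nude mice were implanted sc in the flank with 3 million COLO205-F1756 clone 4 cells. At about 100 mm3, groups of n = 8 were gavaged at 70 mg/kg bid or with vehicle (10% DMSO, 5% Tween 20 in saline). Luminescent flux was imaged after sc D-luciferin 2 and 6 h post final dose, then tumours were excised and weighed. Mann–Whitney U test.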

Sequence of Cytochrome P450 3A4 (P08684 whole entry): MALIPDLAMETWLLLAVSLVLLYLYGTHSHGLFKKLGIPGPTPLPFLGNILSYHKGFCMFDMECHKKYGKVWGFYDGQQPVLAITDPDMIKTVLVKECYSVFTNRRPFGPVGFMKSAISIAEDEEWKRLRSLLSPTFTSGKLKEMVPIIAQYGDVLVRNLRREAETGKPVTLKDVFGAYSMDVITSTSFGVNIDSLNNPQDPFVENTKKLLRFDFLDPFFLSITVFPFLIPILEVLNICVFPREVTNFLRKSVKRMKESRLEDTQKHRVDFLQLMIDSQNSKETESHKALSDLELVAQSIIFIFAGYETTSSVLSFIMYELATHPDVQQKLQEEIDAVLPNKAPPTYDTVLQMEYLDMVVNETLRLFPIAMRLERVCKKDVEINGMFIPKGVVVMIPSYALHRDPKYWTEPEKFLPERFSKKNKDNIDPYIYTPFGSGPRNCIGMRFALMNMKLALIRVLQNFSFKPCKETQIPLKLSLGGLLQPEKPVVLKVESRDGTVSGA

In the case of `Cn1cc(-c2ccc(-c3cncc(Cl)c3N3CCC4(CCNC4=O)CC3)cc2)cn1`, the AUC in data set [1] is 143 ng·h/mL; in data set [5] it was 130 ng·h/mL. Further, the Vd in data set [2] worked out at 1.1 L/kg. The time of peak concentration (Tmax) in data set [3] was determined as 15 min; in data set [7], 6 min. In data set [4], the clearance turned out to be 31 mL/min/kg. For the same compound, the “inhibition (INH)” value at Cytochrome P450 3A4 is “Not Active”. Also, the pIC50 (in the data set “cells”; in data set [8]) was under 5.00 throughout. For the same compound, the half-life in [6] was 33 min. Also, the result with COLO 205 was inactive. For the same compound, the Activity in data set [9] came to 37.5%.
